From ChEMBL document CHEMBL4813987, “Membrane active 7-thiazoxime quinolones as novel DNA binding agents to decrease the genes expression and exert potent anti-methicillin-resistant Staphylococcus aureus activity” (Eur J Med Chem, 2021)

Experiments:
Assay type in all cases: functional
Enterococcus faecalis = test: Antibacterial activity against Enterococcus faecalis assessed as reduction in microbial growth by two fold microdilution method
Staphylococcus aureus [1] = test: Antibacterial activity against Staphylococcus aureus ATCC 25923 assessed as reduction in microbial growth by two fold microdilution method
Staphylococcus aureus [2] = test: Antibacterial activity against Staphylococcus aureus assessed as reduction in microbial growth by two fold microdilution method
In short: (§1)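 MIC determined by the standard two-fold broth micro-dilution assay, with norfloxacin and ciprofloxacin as reference agents.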

Escherichia coli [3] = test: Antibacterial activity against Escherichia coli assessed as reduction in microbial growth by two fold microdilution method
Pseudomonas aeruginosa [4] = test: Antibacterial activity against Pseudomonas aeruginosa ATCC 27853 assessed as reduction in microbial growth by two fold microdilution method
Staphylococcus aureus [5] = test: Antibacterial activity against Staphylococcus aureus ATCC 29213 assessed as reduction in microbial growth by two fold microdilution method
Escherichia coli [6] = test: Antibacterial activity against Escherichia coli ATCC 25922 assessed as reduction in microbial growth by two fold microdilution method
Pseudomonas aeruginosa [7] = test: Antibacterial activity against Pseudomonas aeruginosa assessed as reduction in microbial growth by two fold microdilution method
Staphylococcus aureus [8] = test: Antibacterial activity against methicillin-resistant Staphylococcus aureus assessed as reduction in microbial growth by two fold microdilution method; in short: as §1
Klebsiella pneumoniae = test: Antibacterial activity against Klebsiella pneumonia assessed as reduction in microbial growth by two fold microdilution method
Acinetobacter baumannii = test: Antibacterial activity against Acinetobacter baumannii assessed as reduction in microbial growth by two fold microdilution method
Staphylococcus aureus [9] = test: Potency index, ratio of norfloxacin MIC to test compound MIC for antibacterial activity against methicillin-resistant Staphylococcus aureus assessed as reduction in microbial growth by two fold microdilution method

SMILES	MIC (Enterococcus faecalis) [µg/mL]	MIC (Staphylococcus aureus [1]) [µg/mL]	MIC (Staphylococcus aureus [2]) [µg/mL]	MIC (Escherichia coli [3]) [µg/mL]	MIC (Pseudomonas aeruginosa [4]) [µg/mL]	MIC (Staphylococcus aureus [5]) [µg/mL]	MIC (Escherichia coli [6]) [µg/mL]	MIC (Pseudomonas aeruginosa [7]) [µg/mL]	MIC (Staphylococcus aureus [8]) [µg/mL]	MIC (Klebsiella pneumoniae) [µg/mL]	MIC (Acinetobacter baumannii) [µg/mL]	Ratio (Staphylococcus aureus [9])
O=C(O)c1cn(C2CC2)c2c(Cl)c(N3CCN(C/C(=N\OCc4ccccc4)c4nccs4)CC3)c(F)cc2c1=O	0.25	1	2	0.25	0.25	2	0.25	1	0.25	0.25	0.25	–
CC(C)(C)O/N=C(\CN1CCN(c2cc3c(cc2F)c(=O)c(C(=O)O)cn3C2CC2)CC1)c1nccs1	2	1	4	128	0.25	4	1	0.25	4	64	4	–
CCn1cc(C(=O)O)c(=O)c2cc(F)c(N3CCNCC3)cc21 [NORFLOXACIN]	4	2	4	16	8	2	16	2	16	4	2	–
CCn1cc(C(=O)O)c(=O)c2cc(F)c(N3CCN(C/C(=N\OCc4ccccc4)c4nccs4)CC3)cc21	0.25	0.25	4	0.5	1	256	64	0.5	0.25	128	1	64
O=C(CN1CCN(c2cc3c(cc2F)c(=O)c(C(=O)O)cn3C2CC2)CC1)c1nccs1	8	4	1	4	1	2	4	1	16	16	2	–
C=CCO/N=C(\CN1CCN(c2cc3c(cc2F)c(=O)c(C(=O)O)cn3C2CC2)CC1)c1nccs1	0.25	0.25	0.25	1	0.25	32	0.5	0.25	0.25	0.25	0.25	–
CCO/N=C(\CN1CCN(c2cc3c(cc2F)c(=O)c(C(=O)O)cn3C2CC2)CC1)c1nccs1	0.25	0.5	0.25	2	0.25	4	32	0.25	0.25	0.25	1	–
O=C(O)c1cn(C2CC2)c2cc(N3CCN(C/C(=N\OCc4ccccc4)c4nccs4)CC3)c(F)cc2c1=O	2	1	0.25	0.25	1	0.5	256	0.25	0.25	256	8	–
CCn1cc(C(=O)O)c(=O)c2cc(F)c(N3CCN(C/C(=N\OC(C)(C)C)c4nccs4)CC3)cc21	0.25	1	0.25	1	1	16	1	2	0.25	1	16	64
C=CCO/N=C(\CN1CCN(c2c(F)cc3c(=O)c(C(=O)O)cn(C4CC4)c3c2Cl)CC1)c1nccs1	0.25	0.25	0.25	0.25	0.25	0.5	0.5	0.25	0.25	256	0.25	–
COC(=O)CO/N=C(\CN1CCN(c2c(F)cc3c(=O)c(C(=O)O)cn(C4CC4)c3c2Cl)CC1)c1nccs1	0.25	0.25	0.25	4	0.25	0.25	0.5	0.25	0.25	256	4	–
